Laboratory results from ChEMBL document CHEMBL1909632, “New aldehyde and vinylsulfone proteasome inhibitors for targeted melanoma therapy” (Eur J Med Chem, 2011).
Peptide text beside a SMILES is read from it. * marks the point of attachment. Cbz = O=C(OCc1ccccc1)*

Tests used:
[1] = Cytotoxicity against human IPC227F cells after 48 hrs using Hoechst 33342 dye-based fluorescence microplate reader; type: functional, cell-based
Procedure, shortened: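 Attached IPC227F human ocular melanoma cells were seeded and grown 24 h at 37 °C, 5% CO2, in DMEM with 10% fetal calf serum. Cells were then given fresh medium with increasing drug concentrations from DMSO stocks (DMSO final 0.025%) for 48 h, PBS-washed and frozen at -80 °C. Hoechst 33342 staining followed at room temperature in the dark. Fluorescence was read at 360/460 nm, survival was expressed as % of untreated control, and IC50 determined.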

[2] = Drug uptake in tumor of mouse xenografted with mouse B16 cells after 6 hrs; type: ADME, Neoplasm; conditions: in vivo
[3] = Drug uptake in tumor of mouse xenografted with mouse B16 cells assessed per gram of tissue after 15 mins; type: ADME, Neoplasm; conditions: in vivo, 0.25 h
[4] = Ratio of drug level in tumor to blood in mouse; type: ADME, organism-based
[5] = Drug uptake in tumor of mouse xenografted with mouse B16 cells assessed per gram of tissue after 3 hrs; type: ADME, Neoplasm; conditions: in vivo
[6] = Drug uptake in tumor of mouse xenografted with mouse B16 cells assessed per gram of tissue after 72 hrs; type: ADME, Neoplasm; conditions: in vivo

Compound | IC50 [1] [µM] | further results
CCN(CC)CCNC(=O)c1ccc(C(=O)N[C@@H](Cc2ccccc2)C(=O)N[C@@H](CC(C)C)C(=O)N[C@H](/C=C/S(C)(=O)=O)CC(C)C)cc1 | 120 | 
CCN(CC)CCNC(=O)c1ccc(C(=O)N[C@@H](CC(C)C)C(=O)N[C@@H](CC(C)C)C(=O)N[C@H](/C=C/S(C)(=O)=O)CC(C)C)cc1 | 28.7 | 
CCCN(CCC)CCCCNC(=O)c1ccc(C(=O)N[C@@H](CC(C)C)C(=O)N[C@@H](CC(C)C)C(=O)N[C@H](C=O)CC(C)C)cc1 | 4.18 | 
CCN(CC)CCNC(=O)c1ccc(C(=O)N[C@@H](Cc2ccccc2)C(=O)N[C@@H](CC(C)C)C(=O)N[C@H](C=O)CC(C)C)cc1 | 11.9 | 
CCN(CC)CCNC(=O)c1ccc(C(=O)N[C@@H](Cc2ccccc2)C(=O)N[C@H](/C=C/S(C)(=O)=O)CC(C)C)cc1 | 94.5 | 
CCCN(CCC)CCNC(=O)c1ccc(C(=O)N[C@@H](CC(C)C)C(=O)N[C@@H](CC(C)C)C(=O)N[C@H](C=O)CC(C)C)cc1 | 0.71 | 
CC(C)C[C@@H](C=O)NC(=O)[C@H](CC(C)C)NC(=O)[C@H](CC(C)C)NC(=O)OCc1ccccc1 [MG-132] (Cbz-Leu-Leu-Leu-aldehyde) | 0.077 | 
CCN(CC)CCNC(=O)c1ccc(C(=O)N[C@@H](CC(C)C)C(=O)N[C@@H](CC(C)C)C(=O)N[C@H](C=O)CC(C)C)c([125I])c1 |  | Drug uptake [2]: 1.2%; Drug uptake [3]: 2.7%; Kp [4]: ≥ 1; Drug uptake [5]: 1.2%
CCN(CC)CCNC(=O)c1ccc(C(=O)N[C@@H](Cc2ccccc2)C(=O)N[C@H](C=O)CC(C)C)cc1 | 20.9 | 
CCCN(CCC)CCCCNC(=O)c1ccc([125I])cc1 |  | Drug uptake [6]: 3.2%
CCN(CC)CCNC(=O)c1ccc(C(=O)N[C@@H](CC(C)C)C(=O)N[C@@H](CC(C)C)C(=O)N[C@H](C=O)CC(C)C)cc1 | 0.64 | 
